Source: ChEMBL document CHEMBL1125218, “Substituted 2-(aminomethyl)piperidines: a novel class of selective protein kinase C inhibitors” (J Med Chem, 1991)

Experiments:
[1] = molecular target: cAMP-dependent protein kinase catalytic subunit alpha (Rattus norvegicus) (UniProt P27791); assay: In vitro inhibition of cAMP-dependent kinase Protein kinase A isolated from rat brain by 100 uM.
Outline: (§1)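 PKA catalytic subunit at 4 ng/mL in 20 mM Tris with 10 μM histone, 100 μM dibutyryl-cAMP and 100 μM [³²P]ATP. Percent inhibition measured at 100 μM test compound.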

[2] = molecular target: T1, Protein kinase C, PKC; classical (Rattus norvegicus, UniProt P05696+P68403+P63319); assay: In vitro inhibition of [32P] incorporation into histones by rat brain partially purified Protein kinase C in the presence of PMA, [Ca2+] and phosphatidylserine.
Outline: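 Partially purified rat brain PKC activated by PMA, Ca²⁺ and phosphatidylserine. Read-out is inhibition of ³²P incorporation into histones. Some values are extrapolated.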

[3] = molecular target: cAMP-dependent protein kinase catalytic subunit alpha (Rattus norvegicus) (UniProt P27791); assay: (§2) Inhibition of cAMP-dependent kinase PKA(Protein kinase A) catalytic subunit at 100 uM; outline: as §1
[4] = molecular target: T1, Protein kinase C, PKC; classical; assay: Inhibition of PMA and [Ca2+] induced 32P incorporation into histones by partially purified rat brain Protein kinase C
Outline: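 Partially purified rat brain PKC activated by PMA, Ca²⁺ and phosphatidylserine. Read-out is inhibition of ³²P incorporation into histones. IC50 taken from concentration-inhibition curves run up to 100 μM inhibitor. Some values are extrapolated.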

[5] = molecular target: cAMP-dependent protein kinase catalytic subunit alpha (Rattus norvegicus) (UniProt P27791); assay: Inhibition of cAMP-dependent kinase PKA (Protein kinase A) catalytic subunit at 100 uM; outline: as §1
[6] = molecular target: T2, Protein kinase C alpha type (Rattus norvegicus, UniProt P05696); assay: Inhibition of [3H]-phorbol dibutyrate binding to Protein kinase C alpha
[7] = molecular target: T2, Protein kinase C alpha type; assay: Effect of Phosphatidylserine on inhibition of Protein kinase C alpha
[8] = molecular target: cAMP-dependent protein kinase catalytic subunit alpha (Rattus norvegicus, UniProt P27791); assay: as §2

Row | inhibition [1] | IC50 [2] | Structure (SMILES) | other results
1 | 0% | 299 µM | CCCCCCCCCCC(=O)N1CCCCC1CNC(=O)[C@@H](N)CCCCN (some centres not stated) | 
2 | 0% | 92 µM | CCCCCCCCCCCCC(=O)N1CCCCC1CNC(=O)[C@@H](N)CCC(=O)OCc1ccccc1 (some centres not stated) | 
3 | 0% | 20 µM | CCCCCCCCCCCCC(=O)N1CCCCC1CNC(=O)[C@@H](N)CCCCN (some centres not stated) | IC50 [6]: 23 µM; Ki [7]: 12 µM
4 | 0% | 34 µM | CCCCCCCCCCCCC(=O)N1CCCCC1CNC(=O)[C@H](N)CCCCN (some centres not stated) | 
5 | 0% | 51 µM | CCCCCCCCCCCCC(=O)N1CCCCC1CNC(=O)CN (configuration not stated) | 
6 | 0% |  | CCCCCCCCC(=O)N1CCCCC1CNC(=O)[C@@H](N)CCCCN (some centres not stated) | 
7 | 0% | 72 µM | CCCCCCCCCCCCC(=O)N1CCCCC1CNC(=O)[C@@H](N)CCCN=C(N)N (some centres not stated) | 
8 | 0% | 72 µM | CCCCCCCCCCCCC(=O)N1CCCCC1CNC(=O)[C@@H](N)CCC(N)=O (some centres not stated) | 

Continued, compound first:

Row | Structure (SMILES) | inhibition [1] | IC50 [2] | other results
9 | CCCCCCCCCCCCCCCCC(=O)N1CCCCC1CNC(=O)[C@@H](N)CCCCN (some centres not stated) | 0% | 46 µM | 
10 | CCCCCCCCCCCCC(=O)N1CCCCC1CNC(=O)[C@@H](N)Cc1ncc[nH]1 (some centres not stated) | 0% | 60 µM | 
11 | CCCCCCCCCCCCC(=O)N1CCCCC1CNC(=O)[C@@H](N)CO (some centres not stated) | 0% | 45 µM | 
12 | CCCCCCC(=O)N1CCCCC1CNC(=O)[C@@H](N)CCCCN (some centres not stated) | 0% |  | 
13 | CCCCCCCCCCCCCCC(=O)N1CCCCC1CNC(=O)[C@@H](N)CCCCN (some centres not stated) |  |  | inhibition [3]: 0%; IC50 [4]: 38 µM
14 | CCCCCCCCCCCCC(=O)N1CCCCC1CNC(=O)[C@@H](N)CCCN (some centres not stated) | 0% | 23 µM | 
15 | CCCCCCCCCCCCC(=O)N1CCCCC1CNC(=O)[C@@H](N)CCSC (some centres not stated) | 0% | 159 µM | 
16 | CCCCCCCCCCCCC(=O)N1CCCCC1CNC(=O)[C@@H](N)CCC(=O)O (some centres not stated) | 0% |  | 
17 | CCCCCCCCCCCCCC(=O)N1CCCCC1CNC(=O)[C@@H](N)CCCCN (some centres not stated) | 0% | 48 µM | 
18 | CCCCCCCCCCCC(=O)N1CCCCC1CNC(=O)[C@@H](N)CCCCN (some centres not stated) | 0% | 102 µM | 
19 | CCCCCCCCCCCCCC(=O)N1CCCCC1CN (configuration not stated) |  |  | inhibition [5]: 46%; IC50 [4]: 36 µM
20 | CCCCCCCCCCCCC/C=C/[C@@H](O)[C@@H](N)CO [SPHINGOSINE] |  | 57 µM | IC50 [8]: 98 µM
21 | CCCCCCCCCCCCCCCCCC(=O)N1CCCCC1CNC(=O)[C@@H](N)CCCCN (some centres not stated) | 38% | 36 µM | 
22 | CCCCCCCCCCCCCCCC(=O)N1CCCCC1CNC(=O)[C@@H](N)CCCCN (some centres not stated) | 0% | 45 µM | 
23 | CCCCCCCCCCCCC(=O)N1CCCCC1CNC(=O)[C@H](C)N (some centres not stated) | 0% | 52 µM | 
24 | CCCCCCCCCCCCC(=O)N1CCCCC1CNC(=O)[C@@H](N)CC(C)C (some centres not stated) |  |  | inhibition [3]: 0%; IC50 [4]: 154 µM
